# Calls of active or inactive are those of the source. No cut-off for these calls is given here.
# Experiments:
# [1] = system: Human immunodeficiency virus 1; test: Antiviral activity against HIV1 3B infected in human CEM cells assessed as reduction of virus-induced cytopathogenicity after 4 to 5 days by trypan blue dye exclusion method; assay type: functional, organism-based; details: Human immunodeficiency virus 1, 3B, CCRF-CEM
# [2] = system: Human immunodeficiency virus 2; test: Antiviral activity against HIV2 ROD infected in human CEM cells assessed as reduction of virus-induced cytopathogenicity after 4 to 5 days by trypan blue dye exclusion method; assay type: functional, organism-based; details: Human immunodeficiency virus 2, ISOLATE ROD, CCRF-CEM
# [3] = system: Human immunodeficiency virus 2; test: Antiviral activity against HIV2 ROD infected in human TK-deficient CEM cells assessed as reduction of virus-induced cytopathogenicity after 4 to 5 days by trypan blue dye exclusion method; assay type: functional, organism-based; details: Human immunodeficiency virus 2, ISOLATE ROD, CCRF-CEM
# CCRF-CEM = test: (§1) Cytotoxicity against human CEM cells after 72 hrs by coulter counter analysis; assay type: cell-based; details: 72 h; for CC50: human, ccrf-cem; for IC50: Homo sapiens, CCRF-CEM
# Summary of the method: (§2)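 Tumour cells, (5–7.5) × 10⁴ per well, were grown with graded compound amounts at 37 °C in humidified CO₂. Growth time was 48 h for L1210, 72 h for CEM and 96 h for HeLa. Cells were then counted with a Coulter counter. IC50 was the concentration reducing cell proliferation by 50%.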
# [4] = as §1; assay type: cell-based, CCRF-CEM; details: human, CEM cells (CCRF-CEM); summary of the method: as §2
# [5] = target: Human immunodeficiency virus type 1 reverse transcriptase (Human immunodeficiency virus 1) (UniProt Q72547); test: Activity at HIV reverse transcriptase
# [6] = system: Human immunodeficiency virus 1; test: Antiviral activity against HIV1 NL4.3 infected in human MT4 cells assessed as reduction of virus-induced cytopathogenicity after 4 to 5 days by trypan blue dye exclusion method; assay type: functional, organism-based; details: Human immunodeficiency virus 1, NL4.3, MT4
# Summary of the method: (§3)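 MT-4 cells (~3 × 10⁵ cells/mL) were infected with 100 CCID50/mL of HIV and cultured with compound dilutions for 4–5 days at 37 °C in humidified CO₂. Viable cells were counted by trypan blue dye exclusion. EC50 was the concentration giving 50% inhibition of the HIV-induced cytopathic effect.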
# [7] = system: Human immunodeficiency virus 2; test: Antiviral activity against HIV2 ROD infected in human MT4 cells assessed as reduction of virus-induced cytopathogenicity after 4 to 5 days by trypan blue dye exclusion method; assay type: functional, organism-based; details: Human immunodeficiency virus 2, ISOLATE ROD; summary of the method: as §3
# MT4 = test: Cytotoxicity against human MT4 cells after 4 to 5 days by trypan blue dye exclusion method; assay type: cell-based
# L1210 = test: Cytotoxicity against mouse L1210 cells after 48 hrs by coulter counter analysis; assay type: cell-based; details: L1210, 48 h; summary of the method: as §2
# HeLa = test: Cytotoxicity against human HeLa cells after 96 hrs by coulter counter analysis; assay type: cell-based; summary of the method: as §2
# Human alphaherpesvirus 1 = test: Antiviral activity against HSV1 infected in HEL cells at 100 uM; assay type: functional, organism-based
# Human alphaherpesvirus 2 = test: Antiviral activity against HSV2 infected in HEL cells at 100 uM; assay type: functional, organism-based
# Vaccinia virus = test: Antiviral activity against Vaccinia virus infected in HEL cells at 100 uM; assay type: functional, organism-based; details: Orthopoxvirus vaccinia
# [8] = system: Vesicular stomatitis virus; test: Antiviral activity against Vesicular stomatitis virus infected in human HeLa cells at 100 uM; assay type: functional, organism-based
# Coxsackievirus = test: Antiviral activity against Coxsackievirus B4 infected in human HeLa cells at 100 uM; assay type: functional, organism-based
# Human orthopneumovirus = test: Antiviral activity against Respiratory syncytial virus infected in human HeLa cells at 100 uM; assay type: functional, organism-based
# Human respirovirus 3 = test: Antiviral activity against Parainfluenza virus 3 infected in African green monkey Vero cells at 100 uM; assay type: functional, organism-based
# [9] = system: Mammalian orthoreovirus 1; test: Antiviral activity against Reovirus-1 infected in African green monkey Vero cells at 100 uM; assay type: functional, cell-based
# Sindbis virus = test: Antiviral activity against Sindbis virus infected in African green monkey Vero cells at 100 uM; assay type: functional, organism-based
# Punta Toro virus = test: Antiviral activity against Punta Toro virus infected in African green monkey Vero cells at 100 uM; assay type: functional, organism-based
# Influenza A virus [10] = test: Antiviral activity against Influenza A virus H1N1 infected in MDCK cells at 100 uM; assay type: functional, organism-based
# Influenza A virus [11] = test: Antiviral activity against Influenza A virus H3N2 infected in MDCK cells at 100 uM; assay type: functional, organism-based
# Feline coronavirus = test: Antiviral activity against Feline coronavirus infected in CRFK cells at 100 uM; assay type: functional, organism-based
# Felid alphaherpesvirus 1 = test: Antiviral activity against Feline herpesvirus infected in CRFK cells at 100 uM; assay type: functional, organism-based
# [12] = Prodrug activation assessed as carboxypeptidase Y (unknown origin)-mediated drug metabolism after 13 hrs by 31P-NMR analysis; assay type: ADME, Homo sapiens
# Summary of the method: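 The substrate was dissolved in acetone-d6 and mixed with Trizma buffer (pH 7.6) for the carboxypeptidase Y incubation.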
smiles,measurement,setting,value
COC(=O)[C@@H](NP(=O)(Oc1ccccc1)OC1C[C@H](CO)[C@@H](O)C1)C(C)C (mixture of isomers),EC50,[1],> 250 µM
same,EC50,[2],> 250 µM
same,EC50,[3],250 µM
same,CC50,CCRF-CEM,> 250 µM
O=C(OCc1ccccc1)OC[C@H]1[C@H](O)CC[C@@H]1OC(=O)OCc1ccccc1,EC50,[1],2.1 µM
same,EC50,[2],5.4 µM
same,CC50 at 72 h,[4],94 µM
same,Activity,[5],inactive
CCCCCOC(=O)[C@H](C)NP(=O)(Oc1ccccc1)O[C@@H]1CC[C@H](O)[C@H]1CO (some centres not stated),IC50,CCRF-CEM,106 µM
same,EC50,[6],> 250 µM
same,EC50,[7],145 µM
same,CC50,MT4,> 250 µM
same,IC50,L1210,116 µM
same,IC50,HeLa,166 µM
OC[C@H]1CC(O)C[C@@H]1O (some centres not stated),EC50,[1],> 250 µM
same,EC50,[2],> 250 µM
same,CC50,CCRF-CEM,> 250 µM
C[C@H](NP(=O)(Oc1ccccc1)OC1C[C@H](CO)[C@@H](O)C1)C(=O)OC(C)(C)C (mixture of isomers),EC50,[1],> 250 µM
same,EC50,[2],> 250 µM
same,EC50,[3],250 µM
same,CC50,CCRF-CEM,> 250 µM
C[C@H](NP(=O)(Oc1ccccc1)OC1C[C@H](CO)[C@@H](O)C1)C(=O)OC1CCCCC1 (mixture of isomers),EC50,[1],> 250 µM
same,EC50,[2],> 250 µM
same,EC50,[3],250 µM
same,CC50,CCRF-CEM,> 250 µM
COC(=O)[C@H](C)NP(=O)(Oc1ccccc1)OC1C[C@H](CO)[C@@H](O)C1 (mixture of isomers),EC50,[1],> 250 µM
same,EC50,[2],> 250 µM
same,EC50,[3],250 µM
same,CC50,CCRF-CEM,> 250 µM
OC[C@H]1[C@H](O)CC[C@@H]1O,EC50,[1],3.8 µM
same,EC50,[2],12 µM
same,IC50,CCRF-CEM,≥ 250 µM
same,CC50,CCRF-CEM,> 250 µM
same,EC50,[6],6.7 µM
same,EC50,[7],7.5 µM
same,CC50,MT4,90 µM
same,IC50,L1210,55 µM
same,IC50,HeLa,175 µM
same,Activity,Human alphaherpesvirus 1,inactive
same,Activity,Human alphaherpesvirus 2,inactive
same,Activity,Vaccinia virus,inactive
same,Activity,[8],inactive
same,Activity,Coxsackievirus,inactive
same,Activity,Human orthopneumovirus,inactive
same,Activity,Human respirovirus 3,inactive
same,Activity,[9],inactive
same,Activity,Sindbis virus,inactive
same,Activity,Punta Toro virus,inactive
same,Activity,Influenza A virus [10],inactive
same,Activity,Influenza A virus [11],inactive
same,Activity,Feline coronavirus,inactive
same,Activity,Felid alphaherpesvirus 1,inactive
same,Activity,[5],inactive
O=C(OCc1ccccc1)OC[C@H]1CC(O)C[C@@H]1OC(=O)OCc1ccccc1 (some centres not stated),EC50,[1],> 50 µM
same,EC50,[2],> 50 µM
same,CC50 at 72 h,[4],110 µM
C[C@H](NP(=O)(Oc1cccc2ccccc12)OC1C[C@H](CO)[C@@H](O)C1)C(=O)OC1CCCCC1 (mixture of isomers),EC50,[1],> 50 µM
same,EC50,[2],> 50 µM
same,EC50,[3],50 µM
same,CC50,CCRF-CEM,> 250 µM
same,Stability,[12],Stable
C[C@H](NP(=O)(Oc1cccc2ccccc12)O[C@@H]1CC[C@H](O)[C@H]1CO)C(=O)OCC(C)(C)C (some centres not stated),IC50,CCRF-CEM,64 µM
same,EC50,[6],> 50 µM
same,EC50,[7],> 50 µM
same,CC50,MT4,112 µM
same,IC50,L1210,70 µM
same,IC50,HeLa,94 µM

# Reference: ChEMBL document CHEMBL3396947, “Synthesis and biological evaluation of phosphoramidate prodrugs of two analogues of 2-deoxy-d-ribose-1-phosphate directed to the discovery of two carbasugars as new potential anti-HIV leads” (Bioorg Med Chem, 2015)
